A short description of data set [1]: Half life in pooled human liver microsomes assessed as parent compound remaining at 2.5 uM measured up to 45 mins in presence of NADPH by LC-MS analysis. The format is ADME, Microsome. The procedure, abridged:
(§1)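 Compound at 2.5 μM (added from 100 μM stock in 50/50 acetonitrile/water) with 1 mg/mL pooled human liver microsomes and 250 μM NADPH in 0.1 M potassium phosphate pH 7.4 at 37 °C after 5-min preincubation. Sampled at 5, 10, 15, 30, 45 min into ice-cold acetonitrile with atropine internal standard; parent quantified by LC-MS (ESI+, [M+H]+); no-NADPH controls; half-time derived.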
A general note: Microsomes from liver hold many membrane-bound enzymes, among them those of drug oxidation.

The nature of data set [2]: Metabolic stability in pooled human liver microsomes at 2.5 uM measured over 45 mins in presence of NADPH by LC-MS analysis. The format is ADME, Microsome. As to conditions: 0.75 h. The method, boiled down: as §1
Data set [3] in a line: Effect on 8-OH-DPAT-induced lower lip retraction in Wistar rat at 20 mg/kg, ip pretreated with compound for 45 mins followed by 8-OH-DPAT challenge and measured after 15 mins (reference value: 2.7 to 2.8). The format is functional. As to conditions: time 60 min, 1 h.
The subject of data set [4] is Mus musculus. Kind of data set: Antipsychotic activity Swiss Albino mouse assessed as inhibition of DOI-induced head twitching by measuring number of episodes at 1.25 mg/kg, ip administered 30 mins prior to DOI stimulation (reference value: 19.63 to 19.88). The format is functional. As to conditions: 0.5 h. The method, boiled down:
(§2)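 Male Albino Swiss mice (24–28 g) were habituated to sawdust-lined cages 20 min before the first treatment. Compounds were suspended in 1% aqueous Tween 80 and given i.p. 30 min before (±)-DOI, 2.5 mg/kg i.p. in aqueous solution. Head twitches were counted blind over 20 min, n=8 per group, mean ± SEM, one-way ANOVA with Dunnett's test.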

For data set [5], the target named is Dopamine D2 receptor and Serotonin 2a receptor (D2 and 5HT2a) (Rattus norvegicus) (UniProt P61169+P14842). Kind of data set: Ratio of pKi for displacement of [3H]-ketanserin from rat cerebral cortex 5HT2A receptor measured after 20 mins by liquid scintillation counter method to pKi for displacement of [3H] Spiperone from rat striatum dopamine D2 receptor measured after 30 mins by liquid scintillation counter method. The procedure, abridged: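 Ratio of pKi values, 5-HT2A over D2, computed from competition radioligand binding in rat brain tissue.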
Dopamine D2 receptor and Serotonin 2a receptor (D2 and 5HT2a) (Rattus norvegicus), sequence (P14842 whole entry, looked up): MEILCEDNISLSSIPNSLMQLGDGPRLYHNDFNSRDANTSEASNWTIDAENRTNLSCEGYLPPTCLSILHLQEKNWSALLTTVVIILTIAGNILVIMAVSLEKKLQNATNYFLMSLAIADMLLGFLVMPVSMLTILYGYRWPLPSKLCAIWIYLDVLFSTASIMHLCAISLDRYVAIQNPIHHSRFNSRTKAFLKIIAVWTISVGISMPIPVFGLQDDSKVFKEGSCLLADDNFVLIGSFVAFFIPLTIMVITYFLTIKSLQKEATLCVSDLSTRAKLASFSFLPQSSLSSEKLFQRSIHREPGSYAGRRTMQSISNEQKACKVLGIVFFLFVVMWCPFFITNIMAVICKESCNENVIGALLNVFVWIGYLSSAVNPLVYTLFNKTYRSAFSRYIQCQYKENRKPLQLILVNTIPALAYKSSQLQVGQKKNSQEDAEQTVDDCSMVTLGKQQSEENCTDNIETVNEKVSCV
Dopamine D2 receptor and Serotonin 2a receptor (D2 and 5HT2a) (Rattus norvegicus), sequence (P61169 whole entry, looked up): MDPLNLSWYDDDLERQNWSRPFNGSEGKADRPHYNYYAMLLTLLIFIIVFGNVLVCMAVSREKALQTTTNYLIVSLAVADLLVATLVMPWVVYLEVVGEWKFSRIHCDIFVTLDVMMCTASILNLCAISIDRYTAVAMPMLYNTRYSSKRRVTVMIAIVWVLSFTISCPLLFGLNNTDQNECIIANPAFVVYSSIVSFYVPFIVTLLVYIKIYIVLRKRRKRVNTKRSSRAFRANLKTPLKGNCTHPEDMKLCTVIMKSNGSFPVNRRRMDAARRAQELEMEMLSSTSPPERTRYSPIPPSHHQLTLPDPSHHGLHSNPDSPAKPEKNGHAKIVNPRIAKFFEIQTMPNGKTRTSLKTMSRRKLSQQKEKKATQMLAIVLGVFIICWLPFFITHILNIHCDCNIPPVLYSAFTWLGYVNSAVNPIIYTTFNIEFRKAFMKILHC
(In a radioligand displacement assay an active substance lowers the binding of a labelled ligand.)

Data set [6] deals with Mus musculus. Kind of data set: Effect on 8-OH-DPAT-induced hypothermia in Swiss albino mouse assessed as change in rectal body temperature at 10 mg/kg, ip pretreated with compound for 45 mins followed by 8-OH-DPAT challenge and measured after 60 min by thermometer (reference value: -0.66 to -0.5 degreeC). The format is functional, organism-based. As to conditions: time 105.0 min.

Data set [7] concerns Mus musculus. The data set is described as follows: Effect on 8-OH-DPAT-induced hypothermia in Swiss albino mouse assessed as change in rectal body temperature at 20 mg/kg, ip pretreated with compound for 45 mins followed by 8-OH-DPAT challenge and measured after 30 min by thermometer (reference value: -1.36 to -1.12 degreeC). The format is functional, organism-based. As to conditions: time 75.0 min.

Data set [8] in a line: Effect on body temperature in Swiss Albino mouse assessed as rectal body temperature at 20 mg/kg, ip measured after 60 mins by thermometer (reference value: 0.33 to 0.61 degreeC). As to conditions: in vivo, 1 h. The format is ADME, organism-based.
The test system of data set [9] is Mus musculus. Kind of data set: Effect on 8-OH-DPAT-induced hypothermia in Swiss albino mouse assessed as change in rectal body temperature at 20 mg/kg, ip pretreated with compound for 45 mins followed by 8-OH-DPAT challenge and measured after 60 min by thermometer (reference value: -0.66 to -0.5 degreeC). It counts as functional, organism-based. As to conditions: time 105.0 min.

Data set [10] in a line: Effect on body temperature in Swiss Albino mouse assessed as rectal body temperature at 10 mg/kg, ip measured after 120 mins by thermometer (reference value: 0.15 to 1.11 degreeC). It counts as organism-based. As to conditions: in vivo, 2 h.
Data set [11] has as its target T1, 5-hydroxytryptamine receptor 1A (Rattus norvegicus, UniProt P19327).
T1 sequence (P19327 whole entry): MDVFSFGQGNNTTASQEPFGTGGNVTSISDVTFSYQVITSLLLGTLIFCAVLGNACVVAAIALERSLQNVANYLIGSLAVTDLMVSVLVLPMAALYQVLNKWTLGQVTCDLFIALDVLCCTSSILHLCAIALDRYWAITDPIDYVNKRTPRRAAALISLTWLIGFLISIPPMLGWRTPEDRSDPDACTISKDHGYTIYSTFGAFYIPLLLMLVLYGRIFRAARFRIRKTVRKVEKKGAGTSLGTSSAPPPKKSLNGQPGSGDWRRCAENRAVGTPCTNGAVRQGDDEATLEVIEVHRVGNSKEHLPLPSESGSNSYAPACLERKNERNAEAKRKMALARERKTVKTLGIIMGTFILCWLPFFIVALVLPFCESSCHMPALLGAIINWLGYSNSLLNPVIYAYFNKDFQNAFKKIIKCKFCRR
Kind of data set: Displacement of [3H]-8-OH-DPAT from rat cerebral cortex 5HT1A receptor measured after 15 mins by liquid scintillation counter method.

Data set [12] is described as follows: Effect on body temperature in Swiss Albino mouse assessed as rectal body temperature at 20 mg/kg, ip measured after 30 mins by thermometer (reference value: 0.16 to 0.33 degreeC). It counts as ADME, organism-based. As to conditions: in vivo, 0.5 h.
Data set [13] is described as follows: Effect on 8-OH-DPAT-induced lower lip retraction in Wistar rat at 10 mg/kg, ip pretreated with compound for 45 mins followed by 8-OH-DPAT challenge and measured after 15 mins (reference value: 2.7 to 2.8). As to conditions: time 60 min, 1 h. The format is functional.
Data set [14] relates to Mus musculus. The data set is described as follows: Effect on 8-OH-DPAT-induced hypothermia in Swiss albino mouse assessed as change in rectal body temperature at 10 mg/kg, ip pretreated with compound for 45 mins followed by 8-OH-DPAT challenge and measured after 30 min by thermometer (reference value: -1.36 to -1.12 degreeC). The format is functional, organism-based. As to conditions: time 75.0 min.

Data set [15] concerns Mus musculus. The data set is described as follows: Effect on 8-OH-DPAT-induced hypothermia in Swiss albino mouse assessed as change in rectal body temperature at 20 mg/kg, ip pretreated with compound for 45 mins followed by 8-OH-DPAT challenge and measured after 15 min by thermometer (reference value: -1.82 to -1.66 degreeC). It counts as functional, organism-based. As to conditions: time 60.0 min.

Data set [16] in a line: Effect on body temperature in Swiss Albino mouse assessed as rectal body temperature at 10 mg/kg, ip measured after 30 mins by thermometer (reference value: 0.16 to 0.33 degreeC). The format is organism-based. As to conditions: in vivo, 0.5 h.
The test system of data set [17] is Mus musculus. The data set is described as follows: Effect on 8-OH-DPAT-induced hypothermia in Swiss albino mouse assessed as change in rectal body temperature at 20 mg/kg, ip pretreated with compound for 45 mins followed by 8-OH-DPAT challenge and measured after 45 min by thermometer (reference value: -1.04 to -0.78 degreeC). The format is functional, organism-based. As to conditions: time 90.0 min.

Data set [18] can be described thus: Effect on body temperature in Swiss Albino mouse assessed as rectal body temperature at 10 mg/kg, ip measured after 90 mins by thermometer (reference value: 0.18 to 0.63 degreeC). It counts as ADME, organism-based. As to conditions: in vivo, 1.5 h.
A short description of data set [19]: Effect on body temperature in Swiss Albino mouse assessed as rectal body temperature at 20 mg/kg, ip measured after 120 mins by thermometer (reference value: 0.15 to 1.11 degreeC). It counts as ADME, organism-based. As to conditions: in vivo, 2 h.
Data set [20] has as its system Mus musculus. The data set is described as follows: Antipsychotic activity Swiss Albino mouse assessed as inhibition of DOI-induced head twitching by measuring number of episodes at 5 mg/kg, ip administered 30 mins prior to DOI stimulation (reference value: 19.63 to 19.88). The format is functional. As to conditions: 0.5 h. The method, boiled down:
as §2

SMILES strings stand for the structures.

Consider `O=C(NC1CC2CCC(C1)N2Cc1cccc(F)c1)c1ccc2ccccc2c1` (configuration not stated), for which, in data set [1], the half-life at 2.5 µM is greater than 45 min. Besides, the Stabilty result in [2] is recorded as “Stable”. The Activity came to 2.3 in data set [3], 2.3 in the data set with Mus musculus [4], 2.4 in data set [13] and 3.88 in the data set with Mus musculus [20]. Besides, in data set [5], the Ratio pKi came out at 1.05. The deltaT was -0.78 °C in the data set on Mus musculus [6]; -1.83 °C in the data set on Mus musculus [7]; 0.43 °C in data set [8]; -1.08 °C in the data set with Mus musculus [9]; 0.74 °C in [10]; -0.36 degrees C in [12]. Also, the deltaT in the data set with Mus musculus [14] is -1.37 °C; in the data set with Mus musculus [15], -1.67 °C; in [16], -0.17 °C; in the data set with Mus musculus [17], -1.53 °C; in data set [18], 0.47 °C; in data set [19] it was 0.81 °C. The same compound displayed a Ki in [11] of 211 nM.

`Cc1cccc(CN2C3CCC2CC(NC(=O)c2ccc4ccccc4c2)C3)c1` (configuration not stated): the half-life at 2.5 µM in [1] stood at 30 min. Further, the Activity came to 2.3 in [3], 15.63 with Mus musculus [4], 2.3 in data set [13] and 10 with Mus musculus [20]. Besides, the Ratio pKi in data set [5] was 0.78. The deltaT with Mus musculus [6] was -0.05 °C; in the data set on Mus musculus [7], -2.08 °C; in data set [8], 0.47 °C; in the data set with Mus musculus [9], -1.5 °C; in data set [10] it was 0.27 °C; in [12], 0.04 °C. Moreover, the deltaT is -0.97 °C with Mus musculus [14]; -1.9 °C in the data set on Mus musculus [15]; -0.02 °C in data set [16]; -2.08 °C with Mus musculus [17]; 0.35 °C in data set [18]; 0.24 °C in data set [19]. Further, the Ki in data set [11] was found to be 182 nM.

Turning to `O=C(NC1CC2CCC(C1)N2Cc1cccc(Br)c1)c1ccc2ccccc2c1` (configuration not stated), the half-life at 2.5 µM in [1] is greater than 45 min. In addition, in [2], the Stabilty result is listed as “Stable”. Moreover, the Activity in [3] was determined as 2.5; in [13], 2.4; in the data set with Mus musculus [20], 13.88. Moreover, the Ratio pKi in data set [5] was found to be 0.88. Further, the deltaT is -0.72 °C with Mus musculus [6]; -1.37 °C in the data set on Mus musculus [7]; 0.49 °C in data set [8]; -0.58 °C in the data set on Mus musculus [9]; 1.14 °C in [10]; -0.3 °C in data set [12]. In addition, the deltaT was -1.62 °C with Mus musculus [14]; -1.42 °C in the data set on Mus musculus [15]; -0.2 °C in data set [16]; -1.25 °C in the data set with Mus musculus [17]; 0.64 °C in [18]; 1.23 °C in data set [19]. This compound also gave a Ki in data set [11] of 200 nM.

Regarding `O=C(NC1CC2CCC(C1)N2Cc1ccc(F)cc1)c1ccc2ccccc2c1` (configuration not stated), the half-life at 2.5 µM in [1] was greater than 45 min. In [2], the Stabilty entry was “Stable”. The Activity in data set [3] is recorded as 2.4; in the data set on Mus musculus [4] it was 12.63; in [13], 2.5; with Mus musculus [20] it was 5. The Ratio pKi in data set [5] is 0.97. For the same compound, the deltaT is -0.73 °C in the data set with Mus musculus [6]; -1.6 °C in the data set with Mus musculus [7]; 0.46 °C in data set [8]; -1 °C in the data set on Mus musculus [9]; 0.59 °C in data set [10]; -0.33 °C in data set [12]. In addition, the deltaT in the data set on Mus musculus [14] was -1.32 °C; in the data set on Mus musculus [15] it was -1.62 °C; in data set [16], -0.17 °C; with Mus musculus [17] it was -1.43 °C; in [18], 0.44 °C; in data set [19], 0.54 °C. The compound further came in with a Ki in [11] of 218 nM.

Turning to `O=C(NC1CC2CCC(C1)N2Cc1cccc(Cl)c1)c1ccc2ccccc2c1` (configuration not stated), the half-life at 2.5 µM in [1] is greater than 45 min. Further, the Stabilty entry in data set [2] is “Stable”. Also, the Activity in [3] is 2.1; in [13] it was 2.6; with Mus musculus [20], 13.13. Besides, the Ratio pKi in [5] is 0.81. Further, the deltaT with Mus musculus [6] is -0.67 °C; in the data set with Mus musculus [7], -2.22 °C; in [8] it was 0.41 °C; in the data set on Mus musculus [9] it was -1.57 °C; in data set [10] it was 1.16 °C; in [12] it was -0.38 °C. Further, the deltaT in the data set with Mus musculus [14] is -1.22 °C; in the data set with Mus musculus [15], -2.12 °C; in data set [16] it was 0.17 °C; in the data set on Mus musculus [17], -2.22 °C; in data set [18], 0.84 °C; in [19], 1 °C. Moreover, in data set [11], the Ki came to 298 nM.

The term half-life denotes the time in which the quantity being followed falls by half. Broadly, the Ki is a dissociation constant, usually derived from enzyme kinetics or from competition with a known ligand.

These data come from ChEMBL document CHEMBL4715748, “Synthesis and biological investigation of new equatorial (β) stereoisomers of 3-aminotropane arylamides with atypical antipsychotic profile” (Bioorg Med Chem, 2016).
